An excerpt weighted towards active compounds, which were near 9.6% of everything screened.
HCT116 PTEN-null = growth suppressors of cells with PTEN tumor suppressor deletion. HCT116 PTEN-null viability, CellTiter-Glo, 60 h; hits give low values. hit rate 1.2% among 140,000. viability, % at 10 µM;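 active = viability at or below a set limit, 4 SD under the median of all tested compounds, cut at about 3.7% in these data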;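 note: PTEN knockout HCT116 line with beta catenin targeted HCT116 as companion control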
bCat KO growth = beta-catenin-lacking colon tumor cell growth suppression; HCT116 beta-catenin knockout viability, CellTiter-Glo, 60 h; hits give low values; viability, % at 10 µM; hit rate 1.5% among 140,000;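 active = viability at or under a set limit, the compound median less 4 SD, cut at about 6% in these data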;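 note: 0% = Hyamine 1622 control at 20 µM and 100% = untreated cell control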
Lmaj promast = reduces viability of Leishmania major promastigotes. resazurin fluorescence viability. inhibition, % at 10 µM. hit rate 9% among 200,000. AID 1063; in the data active = inhibition above about 50%;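 note: promastigotes grown with compound for 44 hours at 28 °C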
PMI act satM6P = increases human PMI activity with near-saturating mannose 6-phosphate | coupled PMI enzyme assay, resazurin fluorescence, 20 min; hits give high values; 1 = untreated enzyme, 0 = substrate-free blank | activation factor at 20 µM | hit rate 0.34% among 190,000 | AID 1216;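 active = activation factor of 2 or more at 20 µM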
Target sequence (P34949 whole entry, looked up): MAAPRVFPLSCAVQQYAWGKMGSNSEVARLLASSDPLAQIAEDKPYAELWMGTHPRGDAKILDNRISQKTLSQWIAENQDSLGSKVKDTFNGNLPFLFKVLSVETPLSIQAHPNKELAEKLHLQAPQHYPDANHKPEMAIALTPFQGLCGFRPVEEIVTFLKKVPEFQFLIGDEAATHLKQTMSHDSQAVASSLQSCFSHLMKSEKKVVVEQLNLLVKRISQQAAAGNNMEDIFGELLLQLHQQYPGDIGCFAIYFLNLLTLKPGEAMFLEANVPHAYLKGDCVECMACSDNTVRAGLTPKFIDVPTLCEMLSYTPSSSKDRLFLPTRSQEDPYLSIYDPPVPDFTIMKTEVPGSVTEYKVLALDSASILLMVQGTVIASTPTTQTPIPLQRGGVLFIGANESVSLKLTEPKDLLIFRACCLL
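test system = human PMI in coupled enzyme assay | medium = HEPES-buffered pH 7.4 with magnesium and detergent | also added = 1.0 mM mannose-6-phosphate substrate with 0.22 mM NADP+ | compound = 20 µM single dose | times = 20 min incubation at room temperature | measured by = resorufin fluorescence (Ex 544/Em 590 nm) from resazurin via diaphorase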
PMI act = increases human mannose-6-phosphate isomerase activity; AID 1214; purified human PMI, coupled resazurin fluorescence, 20 min; hits give high values; 1 = vehicle control, 0 substrate-free wells; activation factor at 20 µM; hit rate 0.005% among 190,000;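 active = activation factor of 2 or more at 20 µM, relative to plate controls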
Active calls of the source: *; nt = not tested or not shown.

SMILES	HCT116 PTEN-null	bCat KO growth	Lmaj promast	PMI act satM6P	PMI act
Cc1ccc(S(=O)(=O)CC(C)N2CCN(C3CCCCC3)CC2)cc1 (stereo not drawn)	88.6	91.9	90.4*	1	1
COCCCNC(=O)/C=C1\Sc2ccccc2N(Cc2ccccc2F)C1=O	nt	nt	22.0	0.9	0.9
CC(CN1CCCCC1)OC(=O)Cc1ccc(Cl)cc1 (stereo not drawn)	98.6	109.5	-7.2	0.9	1
O=C(CCc1nc2ccccc2c(=O)[nH]1)OCc1ccc(-c2ccccc2)cc1	101.5	101.2	93.3*	1	1
O=c1c2ccccc2nc(SCc2ccc([N+](=O)[O-])cc2)n1-c1ccccc1	67.9	69.1	53.7*	0.9	0.8
O=C(Nc1ccc(NC(=O)C2CCCCC2)nc1)c1cccs1	nt	nt	98.6*	1.1	1
Cc1nnc(SCC(=O)N2CCN(c3ccccc3)CC2)n(N)c1=O	nt	nt	-2.9	1	1.1
COc1cc(/C=N/NC(=O)Cn2nc([N+](=O)[O-])cc2C)cc(Br)c1OCc1ccccc1	68.9	57.9	11.5	1	0.9
O=[N+]([O-])c1ccc(/C=C/c2ccc3cccc([N+](=O)[O-])c3n2)cc1	83.7	82.5	51.0*	0.8	0.8
Oc1c(N=NC(=S)Nc2ccccc2F)c2ccccc2n1Cc1ccccc1F	nt	nt	95.7*	1.1	1.1
O=C(CCNC(=O)c1ccccc1Cl)Nc1ccc(Cl)c(C(F)(F)F)c1	86.3	90.5	51.3*	1	1
CC1(C)Cc2c(c(N3CCOCC3)nc3snc(Br)c23)CO1	80.8	97.0	19.8	1.2	1.2
CN(C)S(=O)(=O)c1ccc(Cl)c(C(=O)Nc2cccc([N+](=O)[O-])c2)c1	nt	nt	2.8	0.8	0.9
CCCCN(CCCC)S(=O)(=O)c1ccc(NC(=O)c2ccc([N+](=O)[O-])cc2Cl)cc1	7.3	15.8	99.9*	0.9	0.8
CC(CN1CCCC(C(N)=O)C1)c1ccccc1 (stereo not drawn)	98.4	103.8	24.9	1	0.9
Cc1ccc(C)c(NCCC#N)c1	93.4	96.0	52.5*	1.1	1.1
COc1ccc(CNC(=O)C2(c3ccc(Cl)cc3)CC2)cc1	93.9	90.1	3.5	1	1
COc1ccc(-n2c(COc3ccccc3)nnc2SCc2ccc(C#N)cc2)cc1	52.8	45.1	99.8*	0.8	0.9
COc1cccc(NC(=S)N/N=C2\CC(C)(C)Oc3ccc(O)cc32)c1	62.6	76.7	4.0	1	0.9
O=C(CN1CCCCC1)Nc1ccccc1-c1ccccc1	89.7	87.1	7.2	0.9	0.8
C(=N\c1nc2ccccc2[nH]1)/c1cccs1	99.0	107.9	-4.1	1	1
CCN1CCN(CCNC(=O)c2ccc(/C=C3\Sc4ccccc4N(Cc4ccccc4F)C3=O)cc2)CC1	nt	nt	100.4*	1.1	0.8
COc1cc(/C=C/c2ccc3cccc([N+](=O)[O-])c3n2)ccc1OCC#N	69.6	82.9	5.9	1	1
O=C(Nc1ccccc1-c1ccccc1)C(c1ccccc1)c1ccccc1	79.7	83.1	27.1	1	0.9
Cc1ccc(-c2nnc(Cc3ccc(Cl)cc3)o2)cc1	93.7	98.9	-0.8	1	1
SMILES	HCT116 PTEN-null	bCat KO growth	Lmaj promast	PMI act satM6P	PMI act
Cc1cc(C)nc(SCc2ccc(C(=O)N/N=C/c3ccco3)cc2)n1	nt	nt	-2.5	1.1	1.2
COc1ccc(C(=O)CSc2nnc(C3CCCCC3)n2N)c(OC)c1	71.7	69.5	53.0*	1	1
COc1ccc(CCNC(=O)c2cc(-c3cc(C)ccc3O)n[nH]2)cc1OC	114.3	102.5	88.9*	0.8	0.8
CSCCC(NS(=O)(=O)c1ccc2ccccc2c1)C(=O)OCC(=O)c1ccc(C(C)C)cc1 (stereo not drawn)	89.2	90.8	86.6*	0.9	0.9
Fc1cccc(F)c1CSc1nc2ccccc2[nH]1	75.5	88.5	99.8*	0.9	0.9
CC1CCCN(CCCOc2ccc(Cl)cc2Br)C1 (stereo not drawn)	66.9	73.9	97.6*	1.1	1.1
CC(=O)COc1cc(C)cc2oc(=O)cc(-c3ccccc3)c12	nt	nt	-2.4	1	1
c1nc(N2CCOCC2)c2c3c(sc2n1)CCCC3	102.4	94.6	-2.1	1	1
Cc1csc(SCC(=O)Nc2sc3c(c2C#N)CCC3)n1	46.6	48.2	99.4*	1	1
Cc1cccc(/C=N/NC(=O)CN2CCCCCCC2)c1	97.8	89.5	-3.3	1	1
COc1ccc(C(CC(=O)Nc2cc(OC)cc(OC)c2)n2cccc2)cc1 (stereo not drawn)	80.2	88.1	96.0*	0.9	0.8
CN1CCN(CCCNC(=O)c2ccc(/C=C3/Sc4ccccc4N(Cc4cccc(Cl)c4)C3=O)cc2)CC1	nt	nt	99.9*	1.1	1
CCOC(=O)c1sc2nc(NC(=O)C(C)(C)C)sc2c1C	70.9	75.5	65.0*	0.9	0.9
O=C(NCc1ccccc1)[C@@H]1C[C@H]1[C@@H](NP(=O)(c1ccccc1)c1ccccc1)c1ccccc1	75.9	84.1	0.5	1	1
COc1ccccc1N1CC(O)=C(c2nc3ccccc3c(=O)[nH]2)C1=N	64.4	68.0	98.6*	0.9	0.8
CCOC(=O)C(C)CC(C)C(=O)N1CCOCCOCCN(C(=O)C(C)CC(C)C(=O)OCC)CCOCC1 (stereo not drawn)	97.2	99.5	-5.2	1	1.1
C/C(CC(=O)N1CCN(C=O)CC1)=N\NC(=O)c1cc2ccccc2cc1O	50.9	41.3	9.8	0.2	0.2
Cc1ccc(C(OCC(O)CNC(C)c2ccccc2)c2ccccc2)cc1 (stereo not drawn)	nt	nt	77.0*	1.1	1
COc1ccc(NC(=O)c2cccc(NC(=O)C(C)C)c2)c([N+](=O)[O-])c1	96.1	97.8	73.0*	0.9	0.8
COc1ccccc1OCC#CCNC1CCCCC1C (stereo not drawn)	nt	nt	77.7*	1	1.5
COc1ccc(-n2c(-c3ccc(Cl)cc3)c[n+]3c2CCc2ccccc2-3)cc1	nt	nt	100.2*	0.9	0.9
COc1cc(C)ccc1OCCOCCOc1ccc([N+](=O)[O-])cc1	97.2	97.0	-1.0	0.9	0.9
CCN(CC)CC(=O)Nc1ccc(-c2nc3cc(NC(=O)CN(CC)CC)ccc3o2)cc1	7.0	7.6	86.0*	1	0.9
COc1cccc(C2c3c(C)nn(-c4ccc([N+](=O)[O-])cc4)c3N=C3C(=O)Nc4ccccc4N32)c1 (stereo not drawn)	nt	nt	64.7*	0.8	0.9
CC(C)c1ccc(C(=O)NCCCN2CCN(CCCNC(=O)c3ccc(C(C)C)cc3)CC2)cc1	2.0*	1.5*	13.4	0.9	1
COC(=O)c1[nH]c2ccc(Br)cc2c1NC(=O)C(C)N1CCN(C2CCCCC2)CC1 (stereo not drawn)	3.2*	9.3	100.4*	0.9	0.9

Screening results (PubChem BioAssay)
